# Screening results as filed in PubChem BioAssay.
# ARFGAP1 inhibitor = inhibitors of rat ARFGAP1. 360,000 tested, 0.26% active. inhibition, % at 16.5 µM. Arfgap1-stimulated ARF1 GTP hydrolysis, GDP FP detection. Q62848;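 active means inhibition above a per-plate limit, mean inhibition of low control wells plus 3 SD, cut at about 25% in these data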;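 further: 0% = DMSO wells with enzyme and 100% = wells lacking Arfgap1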
# Target sequence (Q62848 1-136 limits assumed): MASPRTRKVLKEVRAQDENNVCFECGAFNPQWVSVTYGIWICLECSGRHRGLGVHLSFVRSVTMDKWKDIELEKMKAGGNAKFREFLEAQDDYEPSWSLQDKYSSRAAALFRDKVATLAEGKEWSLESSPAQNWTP
#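 Material: rat Arfgap1 catalytic domain, aa 1-136; also added: human ARF1(Δ1-17)-GTP substrate; compound dosing: one concentration, 16.5 µM, DMSO 1.26%; incubation: GTP hydrolysis reaction 2 h at 25 °C; measured by: Tracer-displacement fluorescence polarization with EDTA stop, 620/688 nm; evaluation: % inhibition from polarization; repeats: one replicate per compound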
# ASAP1 GAP inh = blocks human ASAP1-stimulated Arf1 GTP hydrolysis | GDP FP detection | inhibition, % at 16.5 µM | 360,000 tested, 0.19% active | AID 624377; in the data active means inhibition above about 25%;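 further: 0% = vehicle with enzyme and substrate and 100% = no enzyme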
# Target sequence (Q9ULH1 325-724 limits assumed): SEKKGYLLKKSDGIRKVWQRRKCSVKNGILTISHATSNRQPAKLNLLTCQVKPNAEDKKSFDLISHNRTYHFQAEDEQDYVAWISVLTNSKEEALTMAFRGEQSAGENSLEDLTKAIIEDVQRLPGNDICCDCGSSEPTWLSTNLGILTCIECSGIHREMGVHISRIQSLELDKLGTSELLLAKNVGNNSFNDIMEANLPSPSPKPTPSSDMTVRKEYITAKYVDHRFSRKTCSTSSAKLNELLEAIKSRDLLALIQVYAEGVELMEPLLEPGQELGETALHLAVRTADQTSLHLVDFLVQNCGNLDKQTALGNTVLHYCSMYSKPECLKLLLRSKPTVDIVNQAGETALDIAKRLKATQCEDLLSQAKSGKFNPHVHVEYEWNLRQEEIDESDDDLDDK
# MsrA inhibitor = inhibitors of bovine MsrA. purified bovine MsrA, absorbance read-out. inhibition, % at 15.5 µM. 360,000 tested, 0.75% active. AID 651718; in the data active means inhibition above about 4.5%;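 further: 0% = vehicle wells with enzyme and 100% = reference inhibitor wells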
# bovine MsrA act = activates bovine MsrA enzyme; 360,000 tested, 0.3% active; activation, % at 10.6 µM; purified bovine MsrA, absorbance read-out; in the data active means activation above about 7.5%;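 further: 0% = vehicle and 100% = reference activator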
# MsrA activ conf = bovine methionine sulfoxide reductase A activation confirmed. AID 602270. shares compounds with bovine MsrA act. 1,000 tested, 12% active. purified bovine MsrA, absorbance read-out. activation, % at 10.6 µM; in the data active means activation above about 4%;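 further: enzyme coupled to thioredoxin and thioredoxin reductase with NADPH; 0% = vehicle wells and 100% = reference activator wells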
# Starred values were filed as active, the others as inactive; · = not tested or not shown. Hits are enriched below; roughly 1.4% of the tested compounds scored in any of these assays.
SMILES,ARFGAP1 inhibitor,ASAP1 GAP inh,MsrA inhibitor,bovine MsrA act,MsrA activ conf
Cc1ccccc1/C=C/c1cccc[n+]1C,3.3,-10.7,2.0,1.0,·
CCOC(=O)c1sc(=S)n(-c2ccccc2OC)c1N,11.1,-4.5,3.0,8.4*,-5.6
CCCCCc1c(C)nc(Nc2ccc(F)cc2)[nH]c1=O,17.5,-11.8,-1.0,9.8*,1.0
CCCCOc1ccccc1C1NC(=O)NC(C)=C1C(=O)OCc1ccco1 (configuration not stated),7.5,-6.3,0.8,8.9*,-0.1
Cc1c(-n2c(SCC(=O)O)nnc2-c2ccccc2Br)c(=O)n(-c2ccccc2)n1C,3.6,-0.3,-1.2,-1.6,·
O=C(NNC(=S)NC(=O)c1ccccc1[N+](=O)[O-])c1ccccc1Cl,-5.0,-2.0,2.0,-1.0,·
O=C(OCCN1CCCC1)C1(c2ccccc2)CCCC1,-0.3,-0.5,-0.1,9.6*,-1.5
O=C(Nc1ccccc1F)C1CCCN1S(=O)(=O)c1cccc2nsnc12 (configuration not stated),8.0,-18.6,-0.2,-3.5,·
O=C1Nc2ccccc2-n2nnnc2C1N1CCN(CCN2CCOCC2)CC1 (configuration not stated),15.4,-4.8,-1.1,·,·
c1ccc(-c2nc(NC3CC3)nc(-n3ccnc3)n2)cc1,-2.7,-16.8,0.5,14.1*,-1.6
COc1cc(/C=N/NC(=O)c2cccc([N+](=O)[O-])c2)ccc1OCc1ccc(C)cc1,9.3,5.0,-1.1,8.3*,-1.4
O=C(NC(=S)NNC(=O)c1ccccc1[N+](=O)[O-])c1ccc(Br)cc1,3.4,-14.6,-1.5,10.0*,-0.7
O=C(Cc1ccccc1)N/N=C/c1ccc([N+](=O)[O-])s1,16.9,-0.3,1.7,7.9*,0.7
Cc1cccc(NC(=O)C2CCN(S(=O)(=O)c3cccc4cccnc34)CC2)n1,-10.4,15.1,1.7,-2.2,·
COc1ccc(/C(C)=N/NC(=O)CNC(=O)c2ccco2)c(OC)c1,2.6,7.5,-0.8,8.6*,-3.1
CC1=C(C(=O)N(C(C)C)C(C)C)CC(CC(=O)NCc2cccc3ccccc23)C(=O)N1CCC1=CCCCC1 (configuration not stated),6.8,-0.7,0.7,-1.1,·
Cc1ccc(-n2sc3ccccc3c2=O)cc1,-7.6,9.1,-0.2,12.8*,2.2
CCC(C)(C)NC(=O)C(c1cccc(OC)c1OC)N(CCOC)C(=O)CCC(=O)Nc1cc(C)on1 (configuration not stated),3.2,-11.9,0.7,-2.3,·
O=C1c2ccccc2C(=O)C1c1ccc(Br)cc1,0.0,-4.9,0.2,0.4,·
Clc1ccc(OCCn2cnc(Cl)c2Cl)cc1,3.6,5.2,0.7,-7.1,·
Cc1cc2nc(-c3ccncc3)cc(C(F)(F)F)n2n1,0.5,-0.2,1.3,-3.9,·
NC(=O)CSc1nnc(-c2ccccn2)n1Cc1ccco1,2.6,-5.0,0.7,9.0*,-1.8
O=C(O)C1C2CC(C(Br)C2Br)C1C(=O)O (configuration not stated),-5.1,-1.8,-0.3,15.4*,-1.1
COc1ccc(-c2nc(=S)[nH][nH]2)cc1OC,-6.1,9.8,2.0,10.4*,2.0
OC(c1ccc(F)c(F)c1)c1nc(-c2ccc3ccccc3c2)cs1 (configuration not stated),19.5,13.2,-0.8,9.2*,0.6
SMILES,ARFGAP1 inhibitor,ASAP1 GAP inh,MsrA inhibitor,bovine MsrA act,MsrA activ conf
CC(C)NC(=O)N(C)C[C@@H]1OCc2cn(nn2)CCCC(=O)N([C@H](C)CO)C[C@H]1C,-20.7,0.3,0.5,13.4*,-2.4
COc1ccc(CNCCNC(=O)c2cccs2)c(OC)c1OC,-11.7,-7.4,1.4,17.6*,-2.0
Cc1nc(NC(=O)CSC2=NCCS2)sc1C(=O)N(C)C,-0.4,-4.9,-0.5,2.3,·
CCCC(=O)Nc1ccc(C(=O)COC(=O)C2=COCCO2)cc1,6.7,13.5,-0.2,8.1*,-0.3
Cc1ccc(C(=O)Cc2cc3ccccc3oc2=O)c(C)c1,5.8,-8.1,-0.1,-2.5,·
COc1cc(OC)cc(-c2sc3ccc(OC)cc3c2C#CC2(N)CCCCC2)c1,22.2,-9.5,1.4,-0.6,·
O=C(CCSc1ccccn1)c1ccccc1,-8.1,-15.8,1.9,7.8*,-1.4
COc1ccc(C(=O)N/C(=C\c2cn(S(=O)(=O)N(C)C)c3ccccc23)C(=O)NCCN2CCOCC2)cc1,-6.2,7.1,4.6*,18.3*,-1.3
NC(=O)c1ncn([C@@H]2O[C@H](C(=O)N[C@H](Cc3ccccc3)C(=O)O)[C@@H](O)[C@H]2O)n1,-3.5,-8.6,1.2,·,·
O=C(CC1CCCC1)N1CCN(S(=O)(=O)c2cccc(F)c2)CC1,7.0,14.9,2.5,-1.7,·
Clc1nccnc1N/N=C/c1ccc(Br)cc1,5.2,4.2,3.8,-3.5,·
CC(=O)Nc1ccc(SC[C@H](Cc2ccccc2)N2CC[C@@H](O)CCC2=O)cc1,3.6,-0.1,0.3,9.3*,-1.3
Cc1cc(CN(C)C(=O)CC2C(=O)NCCN2CC(c2ccccc2)c2ccccc2)on1 (configuration not stated),3.4,-0.7,2.1,-1.1,·
N/C(=N\N=C\c1ccc([N+](=O)[O-])cc1)c1nonc1N,2.2,0.3,1.0,-2.4,·
O=C1C(Cl)=C(NCc2cccnc2)C(=O)c2ccccc21,4.7,12.0,-0.2,11.8*,6.1*
Clc1ccccc1N=Nc1ccccn1,-0.4,-14.3,0.2,33.6*,0.0
O=S1(=O)CCOC[C@H](c2ccccc2)N1Cc1cccc(F)c1,0.7,6.7,0.1,11.0*,-1.0
CC1(C)CNC(=O)c2sc(N3CCCCC3)nc2C1,8.8,3.1,0.3,8.0*,-2.3
COc1cccc(COc2ccccc2C2Nc3ccc(Br)cc3C(=O)N2NC(=O)c2ccncc2)c1 (configuration not stated),18.9,7.5,0.8,18.5*,-3.1
CC(=O)Nc1nonc1NC(C)=O,4.3,-5.1,-0.9,-1.0,·
CN(C)c1ccc(-c2sc(Nc3ccccc3)n[n+]2-c2ccc(F)cc2)cc1,-2.0,2.2,1.2,0.2,·
CC(C)(C)c1cc(NC(=O)c2ccco2)n(-c2ccccc2)n1,1.9,-4.2,0.8,16.1*,-1.0
COCCN(C)C(=O)CC1C(=O)NCCN1CC(c1ccccc1)c1ccccc1 (configuration not stated),-12.8,5.2,-0.2,10.6*,-2.6
Cc1c(NC(=S)/C=C2\N(C)c3ccccc3C2(C)C)c(=O)n(-c2ccccc2)n1C,0.2,6.2,3.8,-5.3,·
Cc1cc(NS(=O)(=O)c2ccc(NC(=O)CCCC(=O)O)cc2)nc(C)n1,2.6,3.6,-0.5,8.2*,0.5
CCOC(=O)C1=C(CSc2nc3c(cc2C#N)CN(C)CC3)OC(N)=C(C#N)C1c1ccncc1 (configuration not stated),9.7,10.4,1.8,-2.6,·
O=C(c1ccc(Cl)cc1Cl)N1CCC(c2nc3c(nnn3Cc3ccco3)c(=O)[nH]2)CC1,3.8,1.3,1.0,23.1*,0.9
Cc1ccc(CNC(=O)c2cc3ccccc3oc2=O)cc1,8.0,2.2,-0.5,0.0,·
CCOC(=O)/C=C(\C)Sc1cc(=O)oc2ccccc12,14.1,4.3,0.4,-4.2,·
O=C(N/N=C/c1ccccn1)c1c[nH]c2ccccc12,-4.7,-2.8,2.2,-1.5,·
